From ChEMBL document CHEMBL1121744, “Synthesis and antihypertensive activity of a series of 8-substituted 1-oxa-3,8-diazaspiro[4.5]decan-2-ones” (J Med Chem, 1981)
“And” between values parts separate entries of the source, which are not always exact repeats. Identical values can stand only once. The source made the active and inactive calls. The rule behind the calls is not given here.

Legend:
[1] = test system: Rattus norvegicus; assay: The antihypertensive activity as percentage fall in systolic blood pressure in spontaneously hypertensive rats after a period of 4 hr for a dose of 25 mg/kg po; NS=Not significant; format: functional, organism-based; design: dose 25 mg/kg; settings: Artery
Summary of the method: (§1)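 Male Okamoto-Aoki SHR, trained, in groups of four matched for mean systolic pressure; one group per run received water vehicle. Oral dosing in water (0.1 mL per 10 g) on two consecutive mornings. After the day-2 dose, rats were restrained at 30.0 ± 1.0 °C. Systolic pressure was read by tail cuff (inflated to 300 mmHg, first pulse) at 1–4 h. % fall is versus the untreated control group, by 1-tail t test (p ≤ 0.05).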

[2] = test system: Rattus norvegicus; assay: The antihypertensive activity as percentage fall in systolic blood pressure in spontaneously hypertensive rats after a period of 1 hr for a dose of 25 mg/kg po; format: functional, Artery; summary of the method: as §1
[3] = test system: Rattus norvegicus; assay: Percentage fall in systolic blood pressure in spontaneously hypertensive rats after 3 h following 50 mg/kg p.o.; format: functional, Artery; settings: route oral; summary of the method: as §1
[4] = test system: Rattus norvegicus; assay: Percentage fall in systolic blood pressure in spontaneously hypertensive rats after 2 hr following 50 mg/kg p.o.; format: functional, Artery; settings: route oral, 50 mg/kg; summary of the method: as §1
[5] = test system: Rattus norvegicus; assay: The antihypertensive activity as percentage fall in systolic blood pressure in spontaneously hypertensive rats after a period of 3 hr for a dose of 25 mg/kg po; NS=Not significant; format: functional, organism-based; design: dose 25 mg/kg; settings: Artery; summary of the method: as §1
[6] = Distribution coefficient between 1-Octanol and phosphate buffer at pH7.4; format: physicochemical; settings: 1-octanol/phosphate buffer, pH 7.4
Summary of the method: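 Octanol/buffer distribution measured at pH 7.4 in phosphate with sodium chloride. Either HPLC (0.004 M) or shake flask.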

[7] = test system: Rattus norvegicus; assay: Antihypertensive activity as percentage fall in systolic blood pressure in spontaneously hypertensive rats after a period of 1 hr for a dose of 50 mg/kg; format: functional, Artery; summary of the method: as §1
[8] = test system: Rattus norvegicus; assay: The antihypertensive activity as percentage fall in systolic blood pressure in spontaneously hypertensive rats after a period of 2 hr for a dose of 25 mg/kg po; NS=Not significant; format: functional, organism-based; design: dose 25 mg/kg; settings: Artery; summary of the method: as §1
[9] = test system: Rattus norvegicus; assay: The antihypertensive activity as percentage fall in systolic blood pressure in spontaneously hypertensive rats after a period of 4 hr for a dose of 50 mg/kg po
[10] = test system: Rattus norvegicus; assay: The antihypertensive activity as percentage fall in systolic blood pressure in spontaneously hypertensive rats after a period of 2 hr for a dose of 50 mg/kg po
[11] = test system: Rattus norvegicus; assay: Antihypertensive activity as percentage fall in systolic blood pressure in spontaneously hypertensive rats after a period of 2 hr for a dose of 50 mg/kg po; NS=Not significant; format: functional, organism-based; design: dose 50 mg/kg; settings: Artery
Summary of the method: (§2)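 Male Okamoto-Aoki SHR, trained, in groups of four matched for systolic pressure, with a concurrent vehicle control group. Oral dosing on two consecutive mornings, in water as solution or suspension at 0.1 mL/10 g. On day 2 rats were restrained at 30.0 ± 1.0 °C. Tail-cuff systolic pressure, four traces per rat, read at each hour. Per cent fall versus control; 1-tail t test, p ≤ 0.05.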

[12] = test system: Rattus norvegicus; assay: Antihypertensive activity as percentage fall in systolic blood pressure in spontaneously hypertensive rats after a period of 1 hr for a dose of 50 mg/kg po; NS=Not significant; format: functional, organism-based; design: dose 50 mg/kg; settings: Artery; summary of the method: as §2
[13] = test system: Rattus norvegicus; assay: The antihypertensive activity as percentage fall in systolic blood pressure in spontaneously hypertensive rats after a period of 3 hr for a dose of 50 mg/kg po
[14] = test system: Rattus norvegicus; assay: Antihypertensive activity as percentage fall in systolic blood pressure in spontaneously hypertensive rats after a period of 3 hr for a dose of 50 mg/kg po; NS=Not significant; format: functional, organism-based; design: dose 50 mg/kg; settings: Artery; summary of the method: as §2
[15] = test system: Rattus norvegicus; assay: Antihypertensive activity as percentage fall in systolic blood pressure in spontaneously hypertensive rats after a period of 4 hr for a dose of 50 mg/kg po; NS=Not significant; format: functional, organism-based; design: dose 50 mg/kg; settings: Artery; summary of the method: as §2
[16] = test system: Rattus norvegicus; assay: The antihypertensive activity as percentage fall in systolic blood pressure in spontaneously hypertensive rats after a period of 1 hr for a dose of 50 mg/kg po
[17] = test system: Rattus norvegicus; assay: Antihypertensive activity as percentage fall in systolic blood pressure in spontaneously hypertensive rats after a period of 4 hr for a dose of 50 mg/kg; format: functional, organism-based; design: dose 50 mg/kg; settings: Artery; summary of the method: as §1
[18] = test system: Rattus norvegicus; assay: Antihypertensive activity as percentage fall in systolic blood pressure in spontaneously hypertensive rats after a period of 3 h for a dose of 50 mg/kg; format: functional, organism-based; design: dose 50 mg/kg; settings: Artery; summary of the method: as §1
[19] = test system: Rattus norvegicus; assay: Antihypertensive activity as percentage fall in systolic blood pressure in spontaneously hypertensive rats after a period of 2 hr for a dose of 50 mg/kg; format: functional, organism-based; design: dose 50 mg/kg; settings: Artery; summary of the method: as §1

SMILES | Decrease in blood pressure [1] | Decrease in blood pressure [2] | Decrease in blood pressure [3] | Decrease in blood pressure [4] | Decrease in blood pressure [5] | logD [6] | Decrease in blood pressure [7] | Decrease in blood pressure [8] | Decrease in blood pressure [9] | Decrease in blood pressure [10] | Decrease in blood pressure [11] | Decrease in blood pressure [12] | Decrease in blood pressure [13] | Decrease in blood pressure [14] | Decrease in blood pressure [15] | Decrease in blood pressure [16] | Decrease in blood pressure [17] | Decrease in blood pressure [18] | Decrease in blood pressure [19]
CC(C)N1CC2(CCN(CC(O)C3COc4ccccc4O3)CC2)OC1=O (configuration not stated) | inactive | 14% | 16% | 20% and 16% | inactive | 2.05 | 26% | inactive |  |  |  |  |  |  |  |  |  |  | 
CN1CC2(CCN(CCc3c[nH]c4ccccc34)CC2)OC1=O |  |  |  |  |  | 1.73 |  |  | 9% | 18% | inactive | inactive | 8% | inactive | inactive | 23% |  |  | 
CCN1CC2(CCN(CCc3c[nH]c4ccccc34)CC2)OC1=O |  |  |  |  |  | 1.92 |  |  |  |  |  | inactive |  |  |  |  | Not significant | Not significant | Not significant
